Assays:
[1] = target: T1, Kappa-type opioid receptor (Cavia porcellus, UniProt P41144); test: Binding affinity was evaluated by measuring the ability to displace [3H]U-69593 radioligand binding from Opioid receptor kappa 1 in guinea pig brain membranes; type: cell membranes, Membrane
Summary of the method: (§1)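 Radioligand displacement in guinea pig brain homogenates in 50 mM Tris-HCl, pH 7.4, for 40 min at 25 °C. Radioligands were [3H]DAMGO for μ, [3H]U69593 for κ and [3H]DPDPE for δ sites. Result given as Ki.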

[2] = target: Delta-type opioid receptor (Mus musculus) (UniProt P32300); test: Binding affinity was evaluated by measuring the ability to displace DPDPE radioligand binding from delta opioid receptor in mouse vas deferens preparation
Summary of the method: (§2)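 Electrically stimulated isolated mouse vas deferens. Test compound was given as antagonist against agonist-induced responses: DAMGO for μ, DPDPE for δ, and CI977 or other κ agonists for κ. Ke = [antagonist]/(DR − 1), where DR is the ratio of equiactive agonist concentrations with and without antagonist.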

[3] = target: Kappa-type opioid receptor (Mus musculus) (UniProt P33534); test: Binding affinity was evaluated by measuring the ability to displace CI977 radioligand binding from Opioid receptor kappa 1 in mouse vas deferens preparation; summary of the method: as §2
Mu-type opioid receptor [4] = target: T2, Mu-type opioid receptor (Cavia porcellus, UniProt P97266); test: […] binding affinity was evaluated by measuring the ability to displace [3H]DAMGO radioligand binding from Opioid receptor mu 1 in guinea pig brain membranes; parameters: species or system Membrane; summary of the method: as §1
[5] = target: Mu-type opioid receptor (Mus musculus) (UniProt P42866); test: Binding affinity was evaluated by measuring the ability to displace [3H]-DAMGO radioligand binding from Opioid receptor mu 1 in mouse vas deferens preparation; summary of the method: as §2
Mu-type opioid receptor [6] = target: T2, Mu-type opioid receptor; test: Binding affinity was evaluated by measuring the ability to displace [3H]DAMGO radioligand binding from Opioid receptor mu 1 in guinea pig brain membranes; type: cell membranes, Membrane; summary of the method: as §1
[7] = target: T1, Kappa-type opioid receptor; test: […] binding affinity was evaluated by measuring the ability to displace [3H]U-69593 radioligand binding from Opioid receptor kappa 1 in guinea pig brain membranes; parameters: species or system Membrane; summary of the method: as §1
[8] = target: Kappa-type opioid receptor (Mus musculus) (UniProt P33534); test: Binding affinity was evaluated by measuring the ability from displace CI977 radioligand binding to Opioid receptor kappa 1 in mouse vas deferens preparation; summary of the method: as §2
[9] = target: Kappa-type opioid receptor (Mus musculus) (UniProt P33534); test: Binding affinity for kappa opioid receptor against agonist (U-69,593) in mouse vas deferens preparation; summary of the method: as §2
[10] = target: Mu-type opioid receptor (Mus musculus) (UniProt P42866); test: […] binding affinity was evaluated by measuring the ability from displace [3H]DAMGO radioligand binding to mu opioid receptor in mouse vas deferens preparation; summary of the method: as §2
[11] = target: Kappa-type opioid receptor (Mus musculus) (UniProt P33534); test: Binding affinity for kappa opioid receptor against agonist (ethylketocyclazocine) in mouse vas deferens; type: tissue-based; summary of the method: as §2
[12] = target: Delta-type opioid receptor (Mus musculus) (UniProt P32300); test: Binding affinity was evaluated by measuring the ability from displace DPDPE radioligand binding from delta opioid receptor in mouse vas deferens preparation; summary of the method: as §2
[13] = target: Kappa-type opioid receptor (Mus musculus) (UniProt P33534); test: Binding affinity for kappa opioid receptor against agonist (CI977) in mouse vas deferens preparation; summary of the method: as §2
[14] = target: Kappa-type opioid receptor (Cavia porcellus) (UniProt P41144); test: Binding affinity for kappa opioid receptor against agonist (CI977) in guinea pig ileum preparations; type: tissue-based
Summary of the method: (§3)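 Myenteric-plexus longitudinal muscle of guinea pig ileum. Test compound was given as antagonist against κ agonist responses. Ke = [antagonist]/(DR − 1), where DR is the ratio of equiactive agonist concentrations with and without antagonist, from separate determinations.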

[15] = target: Kappa-type opioid receptor (Cavia porcellus) (UniProt P41144); test: Binding affinity for kappa opioid receptor against agonist (U-69,593) in guinea pig ileum preparations; type: tissue-based; summary of the method: as §3
[16] = target: Kappa-type opioid receptor (Cavia porcellus) (UniProt P41144); test: Binding affinity for kappa opioid receptor against agonist (trifluadom) in guinea pig ileum preparations; type: tissue-based; summary of the method: as §3
[17] = target: Kappa-type opioid receptor (Mus musculus) (UniProt P33534); test: Binding affinity for kappa opioid receptor against agonist (dynorphine) in mouse vas deferens; type: tissue-based; summary of the method: as §2
[18] = target: Kappa-type opioid receptor (Cavia porcellus) (UniProt P41144); test: Binding affinity for kappa opioid receptor against agonist (ethylketocyclazocine) in guinea pig ileum preparations; type: tissue-based; summary of the method: as §3

Chain of Kappa-type opioid receptor (Mus musculus) (P33534 whole entry): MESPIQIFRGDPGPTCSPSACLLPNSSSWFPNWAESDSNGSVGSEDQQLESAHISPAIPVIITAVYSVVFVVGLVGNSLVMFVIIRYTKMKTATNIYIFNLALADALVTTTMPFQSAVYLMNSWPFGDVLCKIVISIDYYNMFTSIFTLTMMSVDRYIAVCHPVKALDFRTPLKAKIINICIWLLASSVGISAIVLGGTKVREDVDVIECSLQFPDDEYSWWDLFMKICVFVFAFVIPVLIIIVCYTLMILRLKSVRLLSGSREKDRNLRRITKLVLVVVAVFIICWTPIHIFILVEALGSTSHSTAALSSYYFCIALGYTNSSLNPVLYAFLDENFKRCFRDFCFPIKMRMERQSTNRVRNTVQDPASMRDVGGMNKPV
T2 sequence (P97266 whole entry): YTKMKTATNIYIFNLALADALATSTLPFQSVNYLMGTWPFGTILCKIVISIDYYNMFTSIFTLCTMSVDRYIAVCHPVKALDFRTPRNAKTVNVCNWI
Chain of Mu-type opioid receptor (Mus musculus) (P42866 whole entry): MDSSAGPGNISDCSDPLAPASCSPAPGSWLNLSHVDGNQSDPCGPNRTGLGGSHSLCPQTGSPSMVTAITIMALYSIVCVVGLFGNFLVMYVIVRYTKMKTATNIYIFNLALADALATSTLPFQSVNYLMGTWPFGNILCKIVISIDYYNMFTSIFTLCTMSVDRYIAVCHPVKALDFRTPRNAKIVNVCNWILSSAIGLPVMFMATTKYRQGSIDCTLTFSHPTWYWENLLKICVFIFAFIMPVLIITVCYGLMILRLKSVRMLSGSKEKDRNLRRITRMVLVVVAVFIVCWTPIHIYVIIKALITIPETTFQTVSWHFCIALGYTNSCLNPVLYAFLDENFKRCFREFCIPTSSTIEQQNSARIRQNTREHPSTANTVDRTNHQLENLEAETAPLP
T1 sequence (P41144 whole entry): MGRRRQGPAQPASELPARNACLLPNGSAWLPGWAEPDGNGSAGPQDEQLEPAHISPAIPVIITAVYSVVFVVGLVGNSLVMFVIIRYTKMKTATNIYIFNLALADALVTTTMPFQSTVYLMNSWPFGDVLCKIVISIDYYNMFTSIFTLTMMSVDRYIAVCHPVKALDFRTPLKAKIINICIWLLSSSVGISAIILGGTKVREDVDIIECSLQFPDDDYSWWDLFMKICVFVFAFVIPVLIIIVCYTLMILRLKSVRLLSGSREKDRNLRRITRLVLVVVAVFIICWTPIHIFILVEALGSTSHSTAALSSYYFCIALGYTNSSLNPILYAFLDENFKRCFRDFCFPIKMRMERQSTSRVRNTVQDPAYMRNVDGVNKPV
Chain of Kappa-type opioid receptor (Cavia porcellus) (P41144 whole entry): as above
Chain of Delta-type opioid receptor (Mus musculus) (P32300 whole entry): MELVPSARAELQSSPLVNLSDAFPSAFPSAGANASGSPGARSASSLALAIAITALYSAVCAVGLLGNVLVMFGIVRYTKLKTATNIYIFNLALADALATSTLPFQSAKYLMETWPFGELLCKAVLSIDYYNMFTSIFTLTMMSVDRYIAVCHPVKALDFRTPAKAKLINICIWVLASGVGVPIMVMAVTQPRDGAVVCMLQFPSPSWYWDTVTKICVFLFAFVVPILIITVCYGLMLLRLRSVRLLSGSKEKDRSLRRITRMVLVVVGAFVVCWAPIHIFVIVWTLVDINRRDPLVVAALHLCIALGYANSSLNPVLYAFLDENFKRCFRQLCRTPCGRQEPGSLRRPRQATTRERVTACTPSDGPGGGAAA

Structure (SMILES) | Ki [1] | Ke [2] | Ke [3] | Ki (Mu-type opioid receptor [4]) | Ke [5] | Ki (Mu-type opioid receptor [6]) | Ki [7] | further results
CCCCOc1c(O)ccc2c1C13CCN(CC4CC4)C(C2)[C@]1(OC)CCC(=O)C3 (stereo not given in full) | 13 nM | > 10000 nM | 174 nM | 10.9 nM | 24.9 nM |  |  | 
CCO[C@@]12CCC(=O)CC13CCN(CC1CC1)C2Cc1ccc(O)c(OC)c13 (stereo not given in full) |  | 106 nM | 233 nM |  | 2.92 nM | 1.42 nM | 5.46 nM | 
COc1c(O)ccc2c1C13CCN(CC4CC4)C(C2)[C@]1(O)CCC(=O)C3 (stereo not given in full) | 23 nM | 8920 nM | 243 nM | 54.4 nM | 93.8 nM |  |  | 
COc1c(O)ccc2c1C13CCN(CC4CC4)C(C2)[C@]1(OC)CCC(=O)C3 (stereo not given in full) | 4.18 nM |  |  |  |  | 6.15 nM |  | Ke [8]: 368 nM; Ke [9]: 354 nM; Ke [10]: 5.62 nM; Ke [11]: 910 nM; Ke [12]: 316 nM; Ke [13]: 368 nM; Ke [14]: 284 nM; Ke [15]: 97.5 nM; Ke [16]: 1010 nM; Ke [17]: 450 nM; Ke [18]: 3.95 nM
C=CCN1CCC23CC(=O)CC[C@@]2(OC)C1Cc1ccc(O)c(OC)c13 (stereo not given in full) |  | 2270 nM | 4.67 nM |  | 4.6 nM | 7.29 nM | 25.4 nM | 
COc1cccc2c1[C@]13CCN(CC4CC4)[C@H](C2)[C@]1(OC)CCC(=O)C3 [CYPRODIME] |  |  |  |  |  | 23.7 nM | 105 nM | 

Source: ChEMBL document CHEMBL1128501, “Synthesis and biological evaluation of 14-alkoxymorphinans. 11. 3-Hydroxycyprodime and analogues: opioid antagonist profile in comparison to cyprodime” (J Med Chem, 1995)
